Activity calls are given as the source filed them. The rule behind the calls is not given here.
Legend:
SN56 = test: Suppression of staurosporine-initiated apoptosis in mouse SN56 cells at 0.5 uM; assay type: functional, cell-based
In short: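 Murine SN56 basal forebrain cells and their rat-TrkA stably transfected line T17 (DMEM, 1 mM pyruvate, 10% FBS; T17 with 300 μg/ml G418). Cells were preincubated with 0.5 μM compound, then given 1 μM staurosporine for 9 h. Apoptosis was read with the caspase-3-activated dye MR(DEVD)2 (10 μM, last hour) plus Hoechst counterstain after fixation. Three independent experiments, mean ± SD.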

TrkB-stable [1] = test: Induction of MAPK signaling activation in TrkB-stable cells; assay type: cell-based
T17 [2] = test: Induction of MAPK phosphorylation in mouse T17 cells
TrkB-stable [3] = test: Induction of PI3K signaling activation in TrkB-stable cells; assay type: cell-based
[4] = molecular target: High affinity nerve growth factor receptor (Rattus norvegicus) (UniProt P35739); test: Induction of TrkA phosphorylation in rat hippocampal neurons at 0.5 uM after 30 mins; assay type: tissue-based; conditions: Hippocampus
In short: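 Primary hippocampal neurons were treated with 0.5 μM compounds for 30 min; lysates were immunoblotted with anti-phospho-Trk Y490 antibody. Repeated more than three times.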

PC-12 = test: Induction of neurite outgrowth in rat PC12 cells at 0.5 uM after 5 days; assay type: functional, cell-based
In short: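 PC12 cells were seeded at 1 × 10^4 per well on poly-L-lysine and grown 24 h, then treated with compounds (0.5 μM, or 10–50 nM in dose series) or NGF for 5 days, with medium replenished every other day. Neurites were counted as processes longer than two cell bodies. Three independent experiments.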

[5] = Suppression of staurosporine-initiated apoptosis in mouse T17 cells at 0.5 uM
Hippocampal neurone = test: Neuroprotective effect in glutamate-induced cell death in rat hippocampal neurons after 30 mins; assay type: functional, tissue-based; conditions: Hippocampus
In short: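 Primary hippocampal neurons were pretreated with compounds for 30 min, then exposed to 50 μM glutamate for 16 h. Apoptosis was quantified with the MR(DEVD)2 caspase-3 dye; NGF served as positive control. Three independent experiments, mean ± SD.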

[6] = molecular target: BDNF/NT-3 growth factors receptor (Homo sapiens) (UniProt Q16620); test: Binding affinity to recombinant GST-TrkB
In short: (§1)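 Recombinant GST-TrkA, GST-TrkB or GST-TrkC proteins tested in an in vitro binding assay with the compounds; experiments were repeated more than three times.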

[7] = molecular target: High affinity nerve growth factor receptor (Homo sapiens) (UniProt P04629); test: Stimulation of TrkA dimerization co-transfected in HEK293 cells at 0.5 uM after 30 mins by immunoblotting analysis in presence of green fluorescent protein; assay type: cell-based
In short: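 HEK293 cells were cotransfected with GFP-TrkA plus HA-TrkA or HA-TrkB, then treated with 0.5 μM compound for 30 min. GFP-TrkA was immunoprecipitated with anti-GFP and coprecipitated receptor detected by anti-HA immunoblot.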

Rattus norvegicus [8] = test: Neuroprotective effect in rat MCAO model assessed as decrease in cerebral blood flow at 2 mg/kg within 5 mins; assay type: functional, Brain; set-up: scale not given: the % may be the effect or the level left
In short: (§2)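 Adult male rats underwent 2 h transient MCAO; vehicle or 2 mg/kg was given 5 min before reperfusion onset. Relative cerebral blood flow over ipsilateral parietal cortex was measured by laser-Doppler flowmetry versus preischemic levels. Values are mean ± SD, compared by Student's t test.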

[9] = molecular target: High affinity nerve growth factor receptor (Homo sapiens) (UniProt P04629); test: Binding affinity to recombinant GST-TrkA; in short: as §1
[10] = molecular target: Mitogen-activated protein kinase 1 (Homo sapiens) (UniProt P28482); test: Induction of ERK2 phosphorylation
[11] = molecular target: Mitogen-activated protein kinase 3 (Homo sapiens) (UniProt P27361); test: Induction of ERK1 phosphorylation
Rattus norvegicus [12] = test: Neuroprotective effect in rat MCAO model assessed as increase in cerebral blood flow at 2 mg/kg after 120 mins of filament withdrawal; assay type: functional, Brain; in short: as §2
[13] = molecular target: High affinity nerve growth factor receptor (Rattus norvegicus) (UniProt P35739); test: Induction of Akt phosphorylation in rat primary hippocampal neurons; assay type: tissue-based; conditions: Hippocampus
In short: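 Hippocampal neurons were given 0.5 μM compound for 5–180 min (time course), or a dose range for 30 min, with 50 ng/ml NGF for comparison. Akt phosphorylation was detected by immunoblotting with phospho-Akt (473/308) antibodies.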

[14] = molecular target: NT-3 growth factor receptor (Homo sapiens) (UniProt Q16288); test: Binding affinity to recombinant GST-TrkC; in short: as §1
T17 [15] = test: […] in staurosporine-initiated apoptosis in mouse T17 cells at 0.5 uM

High affinity nerve growth factor receptor (Rattus norvegicus), sequence (P35739 whole entry): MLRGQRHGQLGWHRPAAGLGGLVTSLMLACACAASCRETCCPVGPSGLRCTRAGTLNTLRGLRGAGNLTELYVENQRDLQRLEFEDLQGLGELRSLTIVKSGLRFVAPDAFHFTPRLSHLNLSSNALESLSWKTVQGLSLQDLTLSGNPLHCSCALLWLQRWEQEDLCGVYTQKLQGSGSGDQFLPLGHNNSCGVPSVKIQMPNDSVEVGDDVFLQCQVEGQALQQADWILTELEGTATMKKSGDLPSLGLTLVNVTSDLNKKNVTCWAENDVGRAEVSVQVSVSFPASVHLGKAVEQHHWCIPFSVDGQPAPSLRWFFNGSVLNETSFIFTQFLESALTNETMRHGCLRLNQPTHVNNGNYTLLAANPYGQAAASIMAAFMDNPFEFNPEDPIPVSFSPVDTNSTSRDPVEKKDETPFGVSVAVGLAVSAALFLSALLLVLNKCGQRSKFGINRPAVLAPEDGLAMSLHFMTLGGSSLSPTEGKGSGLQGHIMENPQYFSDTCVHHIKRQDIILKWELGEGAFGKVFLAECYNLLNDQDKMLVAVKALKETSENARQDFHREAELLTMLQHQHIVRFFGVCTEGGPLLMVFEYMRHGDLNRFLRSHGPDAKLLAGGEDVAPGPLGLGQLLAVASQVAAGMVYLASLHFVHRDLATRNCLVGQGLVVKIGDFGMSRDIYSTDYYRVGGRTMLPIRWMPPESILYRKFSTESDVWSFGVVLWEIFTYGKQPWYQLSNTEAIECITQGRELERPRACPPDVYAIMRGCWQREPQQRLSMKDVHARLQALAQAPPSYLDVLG
High affinity nerve growth factor receptor (Homo sapiens), sequence (P04629 33-796 limits assumed): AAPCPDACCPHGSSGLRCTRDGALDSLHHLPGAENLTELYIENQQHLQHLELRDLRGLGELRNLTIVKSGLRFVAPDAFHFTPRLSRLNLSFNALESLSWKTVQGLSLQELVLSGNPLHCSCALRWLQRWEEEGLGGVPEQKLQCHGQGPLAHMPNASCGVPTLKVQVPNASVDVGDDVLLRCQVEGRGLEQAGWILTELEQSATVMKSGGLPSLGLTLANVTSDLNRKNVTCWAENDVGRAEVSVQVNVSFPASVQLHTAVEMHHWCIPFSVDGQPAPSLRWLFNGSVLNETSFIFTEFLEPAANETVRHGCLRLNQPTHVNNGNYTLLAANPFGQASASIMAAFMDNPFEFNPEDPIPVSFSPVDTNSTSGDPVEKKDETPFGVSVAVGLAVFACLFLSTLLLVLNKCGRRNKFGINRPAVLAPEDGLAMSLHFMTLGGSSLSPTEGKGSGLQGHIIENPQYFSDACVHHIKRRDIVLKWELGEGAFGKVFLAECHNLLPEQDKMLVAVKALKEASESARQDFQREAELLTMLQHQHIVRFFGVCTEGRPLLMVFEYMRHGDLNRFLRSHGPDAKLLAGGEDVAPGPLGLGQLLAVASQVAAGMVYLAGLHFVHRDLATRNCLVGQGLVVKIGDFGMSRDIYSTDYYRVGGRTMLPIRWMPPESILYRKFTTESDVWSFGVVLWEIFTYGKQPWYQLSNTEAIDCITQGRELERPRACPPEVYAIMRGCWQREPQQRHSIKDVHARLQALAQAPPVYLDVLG
BDNF/NT-3 growth factors receptor (Homo sapiens), sequence (Q16620 32-822 limits assumed): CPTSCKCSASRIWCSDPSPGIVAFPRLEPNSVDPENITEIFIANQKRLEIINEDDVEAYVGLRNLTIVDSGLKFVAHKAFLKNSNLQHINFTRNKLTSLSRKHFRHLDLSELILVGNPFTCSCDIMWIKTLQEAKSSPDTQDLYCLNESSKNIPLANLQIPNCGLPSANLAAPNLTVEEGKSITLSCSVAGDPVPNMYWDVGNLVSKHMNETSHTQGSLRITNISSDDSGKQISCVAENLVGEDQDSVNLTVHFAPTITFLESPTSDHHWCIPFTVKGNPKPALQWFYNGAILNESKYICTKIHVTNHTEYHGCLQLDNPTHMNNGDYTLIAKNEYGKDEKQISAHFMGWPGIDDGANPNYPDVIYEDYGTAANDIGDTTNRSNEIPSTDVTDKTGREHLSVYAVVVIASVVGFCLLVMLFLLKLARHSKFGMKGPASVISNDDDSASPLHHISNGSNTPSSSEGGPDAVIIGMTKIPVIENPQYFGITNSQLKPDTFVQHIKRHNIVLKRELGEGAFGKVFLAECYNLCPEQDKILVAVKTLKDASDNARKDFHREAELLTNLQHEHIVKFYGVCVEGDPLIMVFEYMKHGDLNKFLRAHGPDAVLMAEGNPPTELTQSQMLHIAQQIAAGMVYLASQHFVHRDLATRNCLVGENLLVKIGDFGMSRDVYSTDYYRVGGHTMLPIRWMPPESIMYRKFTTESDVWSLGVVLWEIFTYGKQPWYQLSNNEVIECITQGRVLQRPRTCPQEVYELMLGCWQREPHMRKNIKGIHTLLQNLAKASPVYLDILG
Mitogen-activated protein kinase 3 (Homo sapiens), sequence (P27361 whole entry): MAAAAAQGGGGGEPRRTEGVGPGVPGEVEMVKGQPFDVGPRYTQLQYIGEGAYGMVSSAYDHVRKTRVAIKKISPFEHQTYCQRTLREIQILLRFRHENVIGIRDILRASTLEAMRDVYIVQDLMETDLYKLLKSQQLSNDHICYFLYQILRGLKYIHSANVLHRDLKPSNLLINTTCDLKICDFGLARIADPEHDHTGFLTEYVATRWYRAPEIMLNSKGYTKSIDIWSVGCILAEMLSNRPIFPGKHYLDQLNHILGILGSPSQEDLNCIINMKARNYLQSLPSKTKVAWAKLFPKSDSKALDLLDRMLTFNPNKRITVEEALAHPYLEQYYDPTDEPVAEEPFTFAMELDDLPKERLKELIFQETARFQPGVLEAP
NT-3 growth factor receptor (Homo sapiens), sequence (Q16288 32-839 limits assumed): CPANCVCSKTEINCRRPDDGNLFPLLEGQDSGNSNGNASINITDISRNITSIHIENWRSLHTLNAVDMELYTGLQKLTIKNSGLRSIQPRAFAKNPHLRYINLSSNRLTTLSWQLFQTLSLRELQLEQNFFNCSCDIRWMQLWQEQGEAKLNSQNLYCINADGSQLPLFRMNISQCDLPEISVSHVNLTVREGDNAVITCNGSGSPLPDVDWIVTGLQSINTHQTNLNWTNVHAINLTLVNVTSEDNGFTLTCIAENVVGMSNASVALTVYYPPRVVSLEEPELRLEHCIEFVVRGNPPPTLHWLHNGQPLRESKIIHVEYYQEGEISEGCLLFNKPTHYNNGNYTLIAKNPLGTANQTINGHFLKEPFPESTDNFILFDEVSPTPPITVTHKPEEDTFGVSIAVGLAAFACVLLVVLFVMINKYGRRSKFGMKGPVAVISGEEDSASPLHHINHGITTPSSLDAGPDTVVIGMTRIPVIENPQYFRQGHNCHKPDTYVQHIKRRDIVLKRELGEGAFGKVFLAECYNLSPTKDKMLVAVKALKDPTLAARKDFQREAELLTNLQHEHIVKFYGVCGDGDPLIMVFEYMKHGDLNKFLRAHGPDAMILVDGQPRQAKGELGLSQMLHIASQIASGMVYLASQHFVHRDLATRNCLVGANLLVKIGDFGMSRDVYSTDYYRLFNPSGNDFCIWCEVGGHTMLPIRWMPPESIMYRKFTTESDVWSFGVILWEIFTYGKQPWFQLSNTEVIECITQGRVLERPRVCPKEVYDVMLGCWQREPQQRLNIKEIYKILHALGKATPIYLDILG
Mitogen-activated protein kinase 1 (Homo sapiens), sequence (P28482 whole entry): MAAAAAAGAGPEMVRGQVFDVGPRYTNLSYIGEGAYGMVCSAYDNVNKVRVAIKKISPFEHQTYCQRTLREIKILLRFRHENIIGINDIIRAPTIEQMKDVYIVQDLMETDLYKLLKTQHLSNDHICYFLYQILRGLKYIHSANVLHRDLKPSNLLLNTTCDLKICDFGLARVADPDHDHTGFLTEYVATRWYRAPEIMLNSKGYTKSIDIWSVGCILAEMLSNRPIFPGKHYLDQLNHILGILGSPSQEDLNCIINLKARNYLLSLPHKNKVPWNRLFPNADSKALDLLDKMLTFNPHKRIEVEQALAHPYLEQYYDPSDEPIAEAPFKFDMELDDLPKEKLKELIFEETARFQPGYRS

Structure (SMILES) | Activity (SN56) | Activity (TrkB-stable [1]) | Activity (T17 [2]) | Activity (TrkB-stable [3]) | Activity [4] | Activity (PC-12) | EC50 [5] | Activity (Hippocampal neurone) | Activity [6] | Activity [7] | Activity (Rattus norvegicus [8]) | Activity [9] | Activity [10] | Activity [11] | Activity (Rattus norvegicus [12]) | Activity [13] | Activity [14] | Activity (T17 [15])
CC(C)=CCC[C@]1(C)C=Cc2c(O)c3c(c(CC=C(C)C)c2O1)O[C@]12C(C[C@@H]4CC1C(C)(C)O[C@@]2(C/C=C(/C)C(=O)O)C4O)C3=O (some centres not stated) | Active | Active | inactive | Active | inactive | – | – | – | – | – | – | – | – | – | – | – | – | –
CC(C)=CCC[C@]1(C)C=Cc2c(O)c3c(c(CC=C(C)C)c2O1)O[C@]12C(=C[C@@H]4C[C@H]1C(C)(C)O[C@@]2(C/C=C(/C)C(=O)O)C4=O)C3=O [GAMBOGIC ACID] | Active | – | inactive | – | inactive | inactive | 20 nM | Active | inactive | inactive | 24.41% | Active | Active | Active | 85.83% | Active | inactive | –
CC(C)CCC[C@]1(C)C=Cc2c(O)c3c(c(CCC(C)C)c2O1)O[C@]12C(C[C@@H]4CC1C(C)(C)O[C@@]2(CCC(C)C(=O)O)C4O)C3=O (some centres not stated) | Active | Active | inactive | Active | inactive | – | – | – | – | – | – | – | – | – | – | Active | – | Active

— ChEMBL document CHEMBL1147069, “Gambogic amide, a selective agonist for TrkA receptor that possesses robust neurotrophic activity, prevents neuronal cell death” (Proc Natl Acad Sci U S A, 2007)
